Laboratory results: ChEMBL document CHEMBL1132106, “Synthesis, biological activity, and conformational analysis of four seco-D-15,19-bisnor-1alpha,25-dihydroxyvitamin D analogues, diastereomeric at C17 and C20” (1999)

Legend:
Mus musculus [1] = experiment: Hypercalcemic effect by daily sc injection of compound was measured as serum calcium concentration in vitamin D-replete normal NMRI mice relative to 1,25(OH)2D3 (100); assay type: functional
Method in brief: (§1)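 Vitamin D-replete normal NMRI mice given compound or solvent by daily subcutaneous injection for 7 consecutive days. Serum calcium concentration used as the read-out.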

[2] = target: T1, Vitamin D3 receptor (Sus scrofa) (UniProt A3RGC1); experiment: Binding affinity for porcine intestinal Vitamin D3 receptor (VDR) relative to 1,25(OH)2D3 (100)
T1 sequence (whole entry): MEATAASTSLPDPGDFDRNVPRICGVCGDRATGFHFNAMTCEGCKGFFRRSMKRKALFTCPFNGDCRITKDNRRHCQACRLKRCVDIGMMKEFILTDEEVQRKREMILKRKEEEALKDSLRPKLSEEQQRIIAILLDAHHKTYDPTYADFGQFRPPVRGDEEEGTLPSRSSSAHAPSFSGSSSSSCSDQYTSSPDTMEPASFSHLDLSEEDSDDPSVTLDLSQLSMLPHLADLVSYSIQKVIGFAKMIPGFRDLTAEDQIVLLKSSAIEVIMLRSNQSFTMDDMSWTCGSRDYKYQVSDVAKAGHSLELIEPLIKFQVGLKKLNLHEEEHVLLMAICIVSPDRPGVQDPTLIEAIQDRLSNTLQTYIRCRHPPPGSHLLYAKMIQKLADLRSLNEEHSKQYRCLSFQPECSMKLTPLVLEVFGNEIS
Method in brief: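 Competition with [3H]1,25(OH)2D3 for receptor in high-speed supernatant of normal pig intestinal mucosa homogenate. Incubated 20 h at 4 °C, then dextran-coated charcoal phase separation. Relative affinity from the concentration displacing 50% of tracer, referenced to 1,25(OH)2D3 at 100%.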

HL-60 = experiment: In vitro induction of cell differentiation in HL-60 cells relative to 1,25(OH)2D3 (100); assay type: functional, Homo sapiens
Method in brief: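 HL-60 cells seeded at 4×10^4 cells/mL in RPMI 1640 with 20% FCS and gentamycin, 37 °C, 5% CO2. Compounds added in ethanol (final <0.2%) one day later, then cultured 4 days. Differentiation read as NBT reduction: 1×10^6 cells/mL mixed with PMA (200 ng/mL) and NBT ([…]), 30 min at 37 °C. Formazan-positive cells counted by hemacytometer.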

Keratinocyte cell line [3] = experiment: Inhibition of human skin keratinocyte proliferation relative to 1,25(OH)2D3 (100); assay type: functional
Method in brief: (§2)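 Human foreskin keratinocytes isolated by overnight Dispase digestion and grown in serum-free keratinocyte medium with pituitary extract and EGF. Seeded at 5×10^3 cells/well in medium without insulin. After 1 day, serial dilutions added in ethanol (<0.2% final) for 72 h. Then [3H]thymidine 1 μCi/well for 2 h and incorporation counted.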

MCF7 [4] = experiment: Antiproliferative activity on MCF-7 cells relative to 1,25(OH)2D3 (100); assay type: functional, Homo sapiens
Method in brief: (§3)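 MCF-7 cells grown in DMEM/F12 with 10% heat-inactivated FCS, glutamine, penicillin and streptomycin, 37 °C, 5% CO2. Seeded at 5×10^3 cells/well. Compounds added after 24 h and incubated 72 h. Then 1 μCi [3H]thymidine per well for 4 h, cells harvested and radioactivity counted. Triplicate cultures. Activity expressed relative to 1,25(OH)2D3 set at 100.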

[5] = target: T2, Vitamin D-binding protein (Homo sapiens) (UniProt P02774); experiment: Binding affinity for human vitamin D binding protein (hDBP) relative to 1,25(OH)2D3 (100)
T2 sequence (whole entry): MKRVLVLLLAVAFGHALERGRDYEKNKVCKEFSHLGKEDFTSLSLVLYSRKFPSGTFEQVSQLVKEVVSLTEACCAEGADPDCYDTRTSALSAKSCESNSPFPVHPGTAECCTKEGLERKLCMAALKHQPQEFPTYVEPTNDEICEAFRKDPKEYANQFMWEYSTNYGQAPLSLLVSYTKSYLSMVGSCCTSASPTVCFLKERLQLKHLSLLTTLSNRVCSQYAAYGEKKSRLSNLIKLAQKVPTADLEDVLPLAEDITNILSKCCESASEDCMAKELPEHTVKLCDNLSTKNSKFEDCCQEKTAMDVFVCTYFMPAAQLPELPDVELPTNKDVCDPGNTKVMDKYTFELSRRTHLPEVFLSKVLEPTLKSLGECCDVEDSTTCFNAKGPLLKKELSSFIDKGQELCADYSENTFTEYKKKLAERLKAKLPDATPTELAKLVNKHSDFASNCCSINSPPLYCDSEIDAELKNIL
Method in brief: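 Competition with [3H]1,25(OH)2D3 for human serum DBP (0.18 μM), purified by affinity chromatography. Ligands added in 5 μL ethanol. Incubated 3 h at 4 °C in 0.01 M Tris-HCl with 0.154 M NaCl, pH 7.4. Bound and free separated with cold dextran-coated charcoal. Activity expressed relative to 1,25(OH)2D3 set at 100.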

[6] = target: T3, Vitamin D-binding protein (Rattus norvegicus) (UniProt P04276); experiment: Binding affinity for rat vitamin D binding protein (DBP) relative to 1,25(OH)2D3 (100)
T3 sequence (whole entry): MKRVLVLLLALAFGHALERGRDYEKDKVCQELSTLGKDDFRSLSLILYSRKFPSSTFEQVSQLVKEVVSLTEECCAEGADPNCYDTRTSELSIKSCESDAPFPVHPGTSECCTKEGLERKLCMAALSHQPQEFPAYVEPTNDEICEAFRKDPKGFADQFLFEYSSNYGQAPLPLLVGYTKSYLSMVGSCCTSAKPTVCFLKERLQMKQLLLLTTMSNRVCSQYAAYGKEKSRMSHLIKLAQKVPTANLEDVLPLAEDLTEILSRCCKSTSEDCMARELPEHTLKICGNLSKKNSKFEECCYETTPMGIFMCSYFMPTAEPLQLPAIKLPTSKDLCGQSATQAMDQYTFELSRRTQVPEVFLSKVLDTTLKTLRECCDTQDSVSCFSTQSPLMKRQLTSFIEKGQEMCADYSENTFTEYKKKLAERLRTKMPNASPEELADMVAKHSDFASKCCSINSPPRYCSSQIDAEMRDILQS

Gallus gallus = experiment: In Vivo evaluation for the calcemic activity in vitamin D-replete normal in ICA chick; assay type: functional
[7] = target: T3, Vitamin D-binding protein (Rattus norvegicus); experiment: Binding affinity for rat Vitamin D binding protein
Keratinocyte cell line [8] = experiment: In vitro proliferative activity on keratinocyte cells; assay type: functional, Homo sapiens; method in brief: as §2
MCF7 [9] = experiment: In vitro cell proliferative activity on MCF-7 cells; assay type: functional, Homo sapiens; method in brief: as §3
Mus musculus [10] = experiment: In Vivo evaluation for the calcemic activity in vitamin D-replete normal in NMRI mice; assay type: functional; method in brief: as §1

Row | Relative binding affinity [2] | Relative binding affinity [5] | Relative binding affinity [6] | SMILES | Hypercalcemic activity relative to 1,25(OH)2D3 (=100) (Mus musculus [1]) | Relative activity (HL-60) | Relative activity (Keratinocyte cell line [3]) | Relative activity (MCF7 [4]) | ICA (Gallus gallus) | other results
1 | 18 | 0 | – | C=C1/C(=C\C=C2/CCC[C@]3(C)[C@@H]([C@H](C)OCCC(C)(C)O)CC[C@@H]23)C[C@@H](O)C[C@@H]1O [MAXACALCITOL] | 0.3 | 197 | – | – | – | –
2 | 33 | – | 67 | C=C1/C(=C\C=C2/CCC[C@]3(C)[C@@H]([C@H](C)[C@@H](C)CCC(C)(C)O)CC[C@@H]23)C[C@@H](O)C[C@@H]1O | – | 100 | – | – | 50 | –
3 | 88 | 0.2 | – | C=C1/C(=C\C=C2/CCC[C@]3(C)[C@@H]([C@@H](C)CCCC(C)(C)O)CC[C@@H]23)C[C@@H](O)C[C@@H]1O | 800 | 3000 | – | – | – | –
4 | 1 | – | 0.25 | C=C1/C(=C\C=C2/CCC[C@]3(C)[C@@H]([C@@H](C)[C@@H](C)CCC(C)(C)O)CC[C@@H]23)C[C@@H](O)C[C@@H]1O | – | 8 | – | – | 0.1 | –
5 | 2000 | – | 0.25 | C=C1/C(=C\C=C2/CCC[C@]3(C)[C@@H]([C@@H](C)[C@H](C)CCC(C)(C)O)CC[C@@H]23)C[C@@H](O)C[C@@H]1O | – | 11900 | – | – | 50 | –

More lines, now with the values behind:

Row | SMILES | Relative binding affinity [2] | Relative binding affinity [5] | Relative binding affinity [6] | Hypercalcemic activity relative to 1,25(OH)2D3 (=100) (Mus musculus [1]) | Relative activity (HL-60) | Relative activity (Keratinocyte cell line [3]) | Relative activity (MCF7 [4]) | ICA (Gallus gallus) | other results
6 | C[C@@H](CCCC(C)(C)O)[C@H](C)[C@@]1(C)CCC/C(=C\C=C2C[C@@H](O)C[C@H](O)C2)C1 | 9 | 0 | – | 25 | 70 | 85 | 90 | – | –
7 | C=C1/C(=C\C=C2/CCC[C@]3(C)[C@@H]([C@H](C)[C@H](C)CCC(C)(C)O)CC[C@@H]23)C[C@@H](O)C[C@@H]1O | 1.7 | – | 0.45 | – | 1.3 | – | – | 25 | –
8 | C=C1/C(=C\C=C2/CCC[C@]3(C)[C@@H]([C@H](C)CCCC(C)(C)O)CC[C@@H]23)C[C@@H](O)C[C@@H]1O [CALCITRIOL] | – | – | – | – | – | – | – | 100 | Binding affinity [2]: 100; Activity (HL-60): 100; Binding affinity [7]: 100; Activity (Keratinocyte cell line [8]): 100; Binding affinity [5]: 100; Activity (MCF7 [9]): 100; Ca2+ serum (Mus musculus [10]): 100
9 | C[C@H]([C@@H](C)CCCC(C)(C)O)[C@@]1(C)CCC/C(=C\C=C2C[C@@H](O)C[C@H](O)C2)C1 | 10 | 0 | – | 0.25 | 10 | 80 | 40 | – | –
10 | C[C@H](CCCC(C)(C)O)[C@H](C)[C@@]1(C)CCC/C(=C\C=C2C[C@@H](O)C[C@H](O)C2)C1 | 8 | 0 | – | 0.25 | 75 | 60 | 75 | – | –
11 | C=C1/C(=C/C=C2/CCC[C@]3(C)C([C@H](C)CC#CC(C)(C)O)=CC[C@@H]23)C[C@@H](O)C[C@@H]1O | 85 | 0 | – | 8 | 950 | – | – | – | –
12 | C[C@H](CCCC(C)(C)O)[C@@H](C)[C@@]1(C)CCC/C(=C\C=C2C[C@@H](O)C[C@H](O)C2)C1 | 45 | 3 | – | 13 | 1000 | 5000 | 2000 | – | –
13 | C[C@H](CCCC(C)(C)O)[C@H]1CC[C@H]2/C(=C/C=C3C[C@@H](O)C[C@H](O)C3)CCC[C@]12C | 30 | 48 | – | 0.3 | 90 | – | – | – | –
